Data as given in ChEMBL document CHEMBL1153868, “Novel 8-deaza-5,6,7,8-tetrahydroaminopterin derivatives as dihydrofolate inhibitor: design, synthesis and antifolate activity” (Eur J Med Chem, 2009).

Key:
Dihydrofolate reductase = target: T1, Dihydrofolate reductase (Homo sapiens, UniProt P00374); test: Inhibition of human recombinant DHFR by spectrophotometry
T1 sequence (P00374 whole entry): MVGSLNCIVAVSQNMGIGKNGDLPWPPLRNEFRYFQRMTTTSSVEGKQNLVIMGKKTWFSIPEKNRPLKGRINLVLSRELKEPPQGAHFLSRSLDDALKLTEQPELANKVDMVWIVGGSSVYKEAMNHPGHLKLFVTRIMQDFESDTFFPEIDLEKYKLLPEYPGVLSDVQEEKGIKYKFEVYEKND

HeLa = test: Cytotoxicity against human HeLa cells after 48 hrs; format: functional, cell-based
Method in brief: (§1)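 Exponentially growing cells maintained in supplemented RPMI-1640 medium. Exposed to a range of compound concentrations for 48 h. Growth inhibition measured by MTT and SRB assays. IC50 reported as the mean of three independent experiments.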

Bel-7402 = test: Cytotoxicity against human Bel7402 cells after 48 hrs; format: functional, cell-based; conditions: Bel-7402, 48 h; method in brief: as §1
HL-60 = test: Cytotoxicity against human HL60 cells after 48 hrs; format: functional, cell-based; conditions: HL-60, 48 h; method in brief: as §1
BGC-823 = test: Cytotoxicity against human BGC823 cells after 48 hrs; format: functional, cell-based; conditions: BGC-823, 48 h; method in brief: as §1

Row | SMILES | IC50 (Dihydrofolate reductase) | IC50 (HeLa) | IC50 (Bel-7402) | IC50 (HL-60) | IC50 (BGC-823)
1 | Nc1nc(N)c2c(n1)CCC(CNc1ccc(C(=O)NC(CCC(=O)O)C(=O)O)cc1)N2 (centres undefined) | 0.56 µM | 0.96 µM | 87.9 µM | 0.9 µM | 0.44 µM
2 | C=CCN1c2c(N)nc(N)nc2CCC1CNc1ccc(C(=O)NC(CCC(=O)O)C(=O)O)cc1 (centres undefined) | 1.41 µM | 7.85 µM | 42.2 µM | 0.7 µM | 5.2 µM
3 | C=CCN(CC1CCc2nc(N)nc(N)c2N1CC=C)c1ccc(C(=O)NC(CCC(=O)O)C(=O)O)cc1 (centres undefined) | 2.15 µM | 21.7 µM | 7.1 µM | 1.42 µM | 2.43 µM
4 | C=CCN1c2c(N)nc(N)nc2CCC1CNc1ccc(C(=O)NC(CCC(=O)O)C(=O)O)cc1Br (centres undefined) | 2.37 µM | 0.9 µM | 1.2 µM | 0.57 µM | 6.59 µM
5 | Nc1nc(N)c2c(n1)CCC(CNc1ccc(C(=O)NC(CCC(=O)O)C(=O)O)cc1Br)N2CC(Br)CBr (centres undefined) | 9.34 µM | 19.4 µM | 257 µM | 48.8 µM | 22.6 µM
6 | CN(Cc1cnc2nc(N)nc(N)c2n1)c1ccc(C(=O)N[C@@H](CCC(=O)O)C(=O)O)cc1 [METHOTREXATE] |  | 0.1 µM | 82.3 µM | 0.21 µM | 0.11 µM
